The subject of series [1] is Staphylococcus epidermidis. Briefly: Antibacterial activity against methicillin-resistant Staphylococcus epidermidis ATCC 51625 assessed as growth inhibition after 18 hrs by CLSI microdilution broth assay. The note with it: ATCC 51625, 18 h. In kind it is functional. The method, boiled down: (§1)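 Modified CLSI broth microdilution in Mueller-Hinton broth. Wells held 90 µL of about 2 × 10^5 CFU/mL inoculum plus 10 µL of serially diluted peptidomimetic, range 0.7-100 µg/mL. Plates were incubated overnight with agitation at 37 °C and absorbance read at 600 nm after 18 h. Controls: inoculum without compound, and uninoculated broth. Run in triplicate.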

The nature of series [2]: Induction of hemolysis in human RBC assessed as hemoglobin release after 1 hr by microtiter plate reader analysis. The note with it: for HC10: erythrocyte, 1 h; for HC50 at 1 h: red blood cells. The class given is cell-based, Erythrocyte. The method, boiled down: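 Freshly isolated human RBCs washed three times in PBS (35 mM phosphate, 150 mM NaCl, pH 7.2) and used as a 4% (v/v) suspension. Mixed 1:1 with twofold serial dilutions of compound, incubated 1 h at 37 °C without agitation, then centrifuged. Supernatant A540 read. PBS defined 0% and 1% Triton X-100 defined 100% lysis; HC50 and HC10 derived.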

Series [3] in a line: Retention time of the compound by HPLC analysis. In kind it is physicochemical. The method, boiled down:
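Analytical RP-HPLC on a C18 column (5 µm, 4.6 × 250 mm) at room temperature. Run a linear gradient of 0.5-60% acetonitrile containing 0.05% TFA against water containing 0.05% TFA at 0.5 mL/min.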

A further series deals with Escherichia coli. Briefly: Antibacterial activity against Escherichia coli MTCC 723 assessed as growth inhibition after 18 hrs by CLSI microdilution broth assay. The class given is functional. The note with it: MTCC 723, 18 h. (Broth dilution looks for growth in wells or tubes with falling amounts of substance.)
The subject of a further series is Pseudomonas aeruginosa. Briefly: Antibacterial activity against Pseudomonas aeruginosa MTCC 2295 assessed as growth inhibition after 18 hrs by CLSI microdilution broth assay. The class given is functional. The settings on record: MTCC 2295, 18 h.
Series [4] relates to Staphylococcus aureus. The series is described as follows: Antibacterial activity against Staphylococcus aureus MTCC 3160 assessed as growth inhibition after 18 hrs by CLSI microdilution broth assay. The class given is functional. The settings on record: MTCC 3160, 18 h.
The subject of a further series is Bacillus subtilis. The series is described as follows: Antibacterial activity against Bacillus subtilis MTCC 2763 assessed as growth inhibition after 18 hrs by CLSI microdilution broth assay. The class given is functional. The note with it: MTCC 2763, 18 h.
Series [5] concerns Staphylococcus aureus. Briefly: Antibacterial activity against methicillin-resistant Staphylococcus aureus ATCC BAA-1720 assessed as growth inhibition after 18 hrs by CLSI microdilution broth assay. In kind it is functional. The note with it: ATCC BAA-1720, 18 h. The method, boiled down: as §1
Series [6] is described as follows: Selectivity ratio of HC50 for hemolysis in human RBC to MIC for Staphylococcus aureus.

The structures appear in SMILES notation. Converted amounts (≈) assume the structure as drawn. Where a SMILES comes first, the peptide text is derived from it. [ ]: non-standard residue; d: D form. 3Abz = Nc1cccc(C(=O)O)c1; Orn = NCCC[CH](N)C(=O)O

The term MIC denotes the lowest concentration that inhibits growth of the organism. What is called HC50 is the concentration giving 50% haemolysis. `N=C(N)NCCCC(NC(=O)c1cccc(NC(=O)C(N)Cc2c[nH]c3ccccc23)c1)C(N)=O` (centres undefined): the MIC (in series [1]; in the series on Escherichia coli; in the series on Pseudomonas aeruginosa; in the series on Staphylococcus aureus [4]; with Bacillus subtilis; in the series on Staphylococcus aureus [5]) was more than 200 µg/mL in each case. Moreover, the HC10 in series [2] worked out at 400 µg/mL. In addition, the HC50 at 1 h in series [2] was more than 500 µg/mL. Also, the Retention_time in series [3] is given as 26.553 min.

For the compound `N=C(N)NCCCC(NC(=O)C(Cc1ccccc1)NC(=O)c1cccc(NC(=O)C(Cc2ccccc2)NC(=O)C(CCCNC(=N)N)NC(=O)C(N)Cc2ccccc2)c1)C(N)=O` (centres undefined) (H-FRF[3Abz]FR-NH2; configuration not given here), the MIC is 120 µg/mL (≈ 135 µM) in [1]; more than 200 µg/mL in the series on Escherichia coli; more than 200 µg/mL with Pseudomonas aeruginosa; 120 µg/mL (≈ 135 µM) in the series on Staphylococcus aureus [4]; 150 µg/mL (≈ 169 µM) in the series on Bacillus subtilis; 125 µg/mL (≈ 140 µM) in the series on Staphylococcus aureus [5]. For the same compound, the HC10 in series [2] was determined as 125 µg/mL. The HC50 at 1 h in series [2] turned out to be 310 µg/mL. For the same compound, in series [6], the Selectivity ratio was found to be 2.58. The compound also gave a Retention_time in series [3] of 26.225 min.

For the compound `NCCCC(NC(=O)C(Cc1ccccc1)NC(=O)c1cccc(NC(=O)C(Cc2ccccc2)NC(=O)C(CCCN)NC(=O)C(N)Cc2ccccc2)c1)C(N)=O` (centres undefined) (H-F[Orn]F[3Abz]F[Orn]-NH2; configuration not given here), the MIC in [1] is more than 200 µg/mL; in the series on Escherichia coli, more than 200 µg/mL; with Pseudomonas aeruginosa, more than 200 µg/mL; in the series on Staphylococcus aureus [4], 150 µg/mL (≈ 186 µM); with Bacillus subtilis, more than 200 µg/mL; with Staphylococcus aureus [5], more than 200 µg/mL. Besides, in [2], the HC10 amounted to 180 µg/mL. Moreover, the HC50 at 1 h in series [2] worked out at 400 µg/mL. The Selectivity ratio in [6] is 2.66. In [3], the Retention_time came to 25.038 min.

Turning to `N=C(N)NCCCC(N)C(=O)NC(CCCNC(=N)N)C(=O)NC(Cc1ccccc1)C(=O)Nc1cccc(C(=O)NC(Cc2ccccc2)C(=O)NC(CCCNC(=N)N)C(N)=O)c1` (centres undefined) (H-RRF[3Abz]FR-NH2; configuration not given here), the MIC in [1] was 170 µg/mL (≈ 189 µM); with Escherichia coli it was more than 200 µg/mL; in the series on Pseudomonas aeruginosa, more than 200 µg/mL; in the series on Staphylococcus aureus [4] it was 150 µg/mL (≈ 167 µM); in the series on Bacillus subtilis, 200 µg/mL (≈ 222 µM); in the series on Staphylococcus aureus [5], 150 µg/mL (≈ 167 µM). The HC10 in [2] turned out to be 130 µg/mL. Also, the HC50 at 1 h in series [2] was determined as 375 µg/mL. The Selectivity ratio in [6] is 2.5. In series [3], this compound had a Retention_time of 24.871 min.

On to `N=C(N)NCCCC(N)C(=O)NC(CCCNC(=N)N)C(=O)NC(Cc1c[nH]c2ccccc12)C(=O)NC(Cc1c[nH]c2ccccc12)C(=O)NC(CCCNC(=N)N)C(N)=O` (centres undefined) (H-RRWWR-NH2; configuration not given here), for which the MIC was 20 µg/mL (≈ 23.3 µM) in [1]; 75 µg/mL (≈ 87.4 µM) in the series on Escherichia coli; 100 µg/mL (≈ 117 µM) in the series with Pseudomonas aeruginosa; 25 µg/mL (≈ 29.1 µM) with Staphylococcus aureus [4]; 70 µg/mL (≈ 81.6 µM) in the series on Bacillus subtilis; 25 µg/mL (≈ 29.1 µM) with Staphylococcus aureus [5]. The HC10 in series [2] is 90 µg/mL. Further, the HC50 at 1 h in series [2] came to 240 µg/mL. Further, the Selectivity ratio in series [6] amounted to 9.6. In addition, the Retention_time in [3] is recorded as 29.606 min.

Consider `N=C(N)NCCCC(N)C(=O)NC(CCCNC(=N)N)C(=O)NC(Cc1c[nH]c2ccccc12)C(=O)Nc1cccc(C(=O)NC(Cc2c[nH]c3ccccc23)C(=O)NC(CCCNC(=N)N)C(N)=O)c1` (centres undefined) (H-RRW[3Abz]WR-NH2; configuration not given here), for which the minimal inhibitory concentration (MIC) in series [1] was found to be 6.25 µg/mL (≈ 6.4 µM); in the series with Escherichia coli, 17.5 µg/mL (≈ 17.9 µM); in the series on Pseudomonas aeruginosa, 25 µg/mL (≈ 25.6 µM); with Staphylococcus aureus [4] it was 6.25 µg/mL (≈ 6.4 µM); in the series with Bacillus subtilis it was 25 µg/mL (≈ 25.6 µM); with Staphylococcus aureus [5], 5 µg/mL (≈ 5.12 µM). Moreover, in series [2], the HC10 came to 100 µg/mL. The HC50 at 1 h in series [2] turned out to be 355 µg/mL. Further, the Selectivity ratio in series [6] was 56.8. Moreover, in [3], the Retention_time was 27.402 min.

In the case of `N=C(N)NCCCC(N)C(=O)NC(Cc1c[nH]c2ccccc12)C(=O)NC(CCCNC(=N)N)C(=O)Nc1cccc(C(=O)NC(Cc2c[nH]c3ccccc23)C(=O)NC(CCCNC(=N)N)C(N)=O)c1` (centres undefined) (H-RWR[3Abz]WR-NH2; configuration not given here), the MIC was determined as 50 µg/mL (≈ 51.2 µM) in series [1]; 120 µg/mL (≈ 123 µM) in the series with Escherichia coli; 120 µg/mL (≈ 123 µM) in the series with Pseudomonas aeruginosa; 50 µg/mL (≈ 51.2 µM) with Staphylococcus aureus [4]; 125 µg/mL (≈ 128 µM) with Bacillus subtilis; 40 µg/mL (≈ 40.9 µM) with Staphylococcus aureus [5]. Further, the HC10 in series [2] was 210 µg/mL. The HC50 at 1 h in series [2] is 400 µg/mL. In addition, in [6], the Selectivity ratio came to 8. In [3], this compound had a Retention_time of 27.446 min.

With `N=C(N)NCCCC(N)C(=O)NC(Cc1c[nH]c2ccccc12)C(=O)NC(Cc1c[nH]c2ccccc12)C(=O)Nc1cccc(C(=O)NC(CCCNC(=N)N)C(=O)NC(CCCNC(=N)N)C(N)=O)c1` (centres undefined) (H-RWW[3Abz]RR-NH2; configuration not given here), the MIC in series [1] was determined as 25 µg/mL (≈ 25.6 µM); in the series on Escherichia coli, 70 µg/mL (≈ 71.6 µM); in the series on Pseudomonas aeruginosa it was 75 µg/mL (≈ 76.8 µM); in the series on Staphylococcus aureus [4], 25 µg/mL (≈ 25.6 µM); in the series on Bacillus subtilis, 75 µg/mL (≈ 76.8 µM); in the series on Staphylococcus aureus [5] it was 25 µg/mL (≈ 25.6 µM). Further, the HC10 in series [2] worked out at 255 µg/mL. Further, in [2], the HC50 at 1 h was 420 µg/mL. Also, the Selectivity ratio in series [6] was found to be 16.8. In addition, in series [3], the Retention_time came to 26.96 min.

As to `N=C(N)NCCCC(N)C(=O)NC(Cc1c[nH]c2ccccc12)C(=O)Nc1cccc(C(=O)NC(CCCNC(=N)N)C(N)=O)c1` (centres undefined) (H-RW[3Abz]R-NH2; configuration not given here), the MIC stood at 70 µg/mL (≈ 110 µM) in [1]; 70 µg/mL (≈ 110 µM) in the series on Escherichia coli; 75 µg/mL (≈ 118 µM) with Pseudomonas aeruginosa; 50 µg/mL (≈ 78.8 µM) in the series on Staphylococcus aureus [4]; 100 µg/mL (≈ 158 µM) in the series with Bacillus subtilis; 60 µg/mL (≈ 94.5 µM) in the series with Staphylococcus aureus [5]. For the same compound, the HC10 in series [2] turned out to be 205 µg/mL. For the same compound, in series [2], the HC50 at 1 h worked out at 500 µg/mL. The Selectivity ratio in series [6] was determined as 10. For the same compound, the Retention_time in [3] amounted to 23.821 min.

For `N=C(N)NCCCC(N)C(=O)NC(Cc1c[nH]c2ccccc12)C(=O)Nc1cccc(C(=O)NC(CCCNC(=N)N)C(=O)NC(CCCNC(=N)N)C(N)=O)c1` (centres undefined) (H-RW[3Abz]RR-NH2; configuration not given here), the MIC in series [1] came to 75 µg/mL (≈ 94.8 µM); in the series with Escherichia coli, 100 µg/mL (≈ 126 µM); with Pseudomonas aeruginosa, 75 µg/mL (≈ 94.8 µM); with Staphylococcus aureus [4] it was 70 µg/mL (≈ 88.5 µM); in the series on Bacillus subtilis, 100 µg/mL (≈ 126 µM); with Staphylococcus aureus [5] it was 75 µg/mL (≈ 94.8 µM). For the same compound, in series [2], the HC10 is 350 µg/mL. For the same compound, in series [2], the HC50 at 1 h was more than 500 µg/mL. Further, in series [6], the Selectivity ratio is more than 7.14. Further, the Retention_time in [3] is reported as 22.534 min.

Regarding `NCCCC(N)C(=O)NC(CCCN)C(=O)NC(Cc1ccccc1)C(=O)Nc1cccc(C(=O)NC(Cc2ccccc2)C(=O)NC(CCCN)C(N)=O)c1` (centres undefined) (H-[Orn][Orn]F[3Abz]F[Orn]-NH2; configuration not given here), the MIC (in [1]; in the series with Escherichia coli; in the series with Pseudomonas aeruginosa; in the series with Staphylococcus aureus [4]; with Bacillus subtilis; in the series on Staphylococcus aureus [5]) was more than 200 µg/mL each time. In [2], the HC10 is 210 µg/mL. The HC50 at 1 h in series [2] came out at 490 µg/mL. Also, the Retention_time in [3] is 23.313 min.

In the case of `CN[C@H](CC(C)C)C(=O)N[C@H]1C(=O)N[C@@H](CC(N)=O)C(=O)N[C@H]2C(=O)N[C@H]3C(=O)N[C@H](C(=O)N[C@H](C(=O)O)c4cc(O)cc(O)c4-c4cc3ccc4O)[C@H](O)c3ccc(c(Cl)c3)Oc3cc2cc(c3O[C@@H]2O[C@H](CO)[C@@H](O)[C@H](O)[C@H]2O[C@H]2C[C@](C)(N)[C@H](O)[C@H](C)O2)Oc2ccc(cc2Cl)[C@H]1O` [VANCOMYCIN], the MIC in the series on Staphylococcus aureus [5] was 1.5 µg/mL (≈ 1.04 µM).

For the origin of these results see ChEMBL document CHEMBL3286351, “Antibacterial evaluation of structurally amphipathic, membrane active small cationic peptidomimetics: synthesized by incorporating 3-amino benzoic acid as peptidomimetic element” (Eur J Med Chem, 2014).
